ChEMBL document CHEMBL1148304, “Discovery of embelin as a cell-permeable, small-molecular weight inhibitor of XIAP through structure-based computational screening of a traditional herbal medicine three-dimensional structure database” (J Med Chem, 2004)
Where “and” joins values, the source holds several entries; their conditions need not be identical. Identical values can stand only once. Values belong to the compound of their own block, whether it stands above or below them. Where a SMILES comes first, the peptide text is derived from it. The star is where a group is joined. X1 = O=C(ON1C(=O)CCC1=O)c1cccc(-c2c3ccc(=O)cc-3oc3cc(O)ccc23)c1C(=O)*

Key:
[1] = molecular target: T1, E3 ubiquitin-protein ligase XIAP (Homo sapiens, UniProt P98170); assay: Dissociation constant for XIAP BIR3 protein in FP-based binding assay
T1 sequence (P98170 whole entry): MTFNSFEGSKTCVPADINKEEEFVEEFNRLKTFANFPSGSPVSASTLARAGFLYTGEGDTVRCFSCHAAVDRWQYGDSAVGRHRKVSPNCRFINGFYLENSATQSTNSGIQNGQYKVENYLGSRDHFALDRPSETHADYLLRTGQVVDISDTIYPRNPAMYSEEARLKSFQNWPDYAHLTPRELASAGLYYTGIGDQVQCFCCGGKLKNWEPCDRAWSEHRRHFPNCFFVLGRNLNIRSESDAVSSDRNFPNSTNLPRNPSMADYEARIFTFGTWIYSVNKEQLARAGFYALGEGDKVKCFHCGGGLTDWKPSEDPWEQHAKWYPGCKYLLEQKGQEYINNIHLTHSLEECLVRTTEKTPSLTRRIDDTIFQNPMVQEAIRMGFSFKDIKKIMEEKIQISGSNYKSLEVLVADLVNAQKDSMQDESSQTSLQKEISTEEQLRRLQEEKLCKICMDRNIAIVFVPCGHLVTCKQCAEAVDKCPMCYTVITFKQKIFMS

[2] = molecular target: T1, E3 ubiquitin-protein ligase XIAP; assay: Dissociation constant for XIAP BIR3 protein using different binding assay
Jurkat [3] = assay: Percent of Jurkat-Vec cells killed after 72 hr of 2.5 uM of compound administration; assay type: cell-based; details: human
Outline: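 Jurkat T cells stably carrying empty vector, kept in RPMI 1640 with 10% fetal calf serum and 1 µg/mL puromycin at 37 °C, 5% CO2. Cell growth assay at 5000 cells/well in 10% FBS medium, drug added in triplicate for 72 h. WST-1 then added for 1-3 h at 37 °C. Absorbance read at 450 nm, corrected at 650 nm, and compared with vehicle-control wells.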

Jurkat [4] = assay: Percent of Jurkat-XIAP cells killed after 72 hr of 10 uM of compound administration; details: human
Jurkat [5] = assay: Percent of Jurkat-XIAP cells killed after 72 hr of 2.5 uM of compound administration; details: human
[6] = molecular target: T1, E3 ubiquitin-protein ligase XIAP; assay: Compound was tested for inhibitory activity towards XIAP BIR3 protein
Jurkat [7] = assay: Inhibitory concentration of compound against Jurkat-Vec cells; assay type: functional, cell-based; details: Homo sapiens
Outline: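 Stably vector-transfected Jurkat T cells kept in RPMI 1640 with 10% fetal calf serum and 1 µg/mL puromycin; growth read by WST-1 as for prostate lines: 5000 cells/well, triplicate concentrations, 4–5 days, absorbance 450/650 nm versus vehicle control, IC50 from sigmoid fit.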

Jurkat [8] = assay: Induction of apoptosis by etoposide in Jurkat vec cells at a dose of 2.5 uM for 72 h; assay type: functional, Homo sapiens
Outline: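 Stably vector-transfected Jurkat cells exposed to etoposide 2.5 µM for 72 h in the cell growth assay; reported as % of cells killed.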

LNCaP [9] = assay: Inhibitory concentration of compound against growth of LNCaP cells in vitro; assay type: functional, cell-based; details: Homo sapiens
Outline: (§1)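 WST-1 growth assay: 5000 cells/well in medium with 10% FBS, serial compound concentrations in triplicate for 4–5 days (five days per legend); WST-1 added 1–3 h at 37 °C, absorbance 450 nm corrected at 650 nm. Growth as % of vehicle-control absorbance; IC50 by sigmoid curve fit; experiment repeated three times.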

LNCaP [10] = assay: Compound was tested for inhibition of LnCap prostate cancer cells; assay type: functional, cell-based; details: Homo sapiens; outline: as §1
PC-3 [11] = assay: Inhibitory concentration of compound against growth of PC-3 cells in vitro; assay type: functional, cell-based; details: Homo sapiens; outline: as §1
PC-3 [12] = assay: Activation of caspase-9 by embelin in PC-3 prostate cancer cells at a concentration of 20 uM; assay type: functional, Homo sapiens
Outline: (§2)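 PC-3 cells seeded 1 × 10^6 per well, exposed to compound or DMSO vehicle for 42 h; parallel control had pan-caspase inhibitor Z-VAD-FMK added 5 min before compound. Cells in complete medium labeled with Red-LEHD-FMK 0.5 h at 37 °C, 5% CO2, washed; active caspase-9 scored by flow cytometry in PI channel as % positive cells.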

PC-3 [13] = assay: Percent of PC-3 cells underwent apoptosis after incubation with 25 uM of compound for 48 hr; assay type: functional, Homo sapiens
Outline: (§3)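 PC-3 cells, 1 × 10^6 per well, treated in triplicate with compound for 48 h, trypsinized, PBS-washed, stained with Annexin V-FITC plus propidium iodide; flow cytometry, reported as % Annexin V-FITC-positive apoptotic cells; three separate experiments.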

PC-3 [14] = assay: Percent of PC-3 cells underwent apoptosis after incubation with 50 uM of compound for 48 hr; assay type: functional, Homo sapiens; outline: as §3
PC-3 [15] = assay: Activation of caspase-9 by embelin in PC-3 prostate cancer cells at a concentration of 40 uM; assay type: functional, Homo sapiens; outline: as §2
PC-3 [16] = assay: Induction of apoptosis by embelin in PC-3 prostate cancer cells at a concentration of 25 uM for 48 h; assay type: functional, Homo sapiens; outline: as §3
PC-3 [17] = assay: Induction of apoptosis by embelin in PC-3 prostate cancer cells at a concentration of 50 uM for 48 h; assay type: functional, Homo sapiens; outline: as §3
PC-3 [18] = assay: Compound was tested for inhibition of PC-3 prostate cancer cells; assay type: functional, cell-based; details: Homo sapiens; outline: as §1
PC-3 [19] = assay: Percent of PC-3 cells stained for activated caspase-9 after incubation with 20 uM of compound for 42h; assay type: functional, Homo sapiens; outline: as §2
PC-3 [20] = assay: Percent of PC-3 cells stained for activated caspase-9 after incubation with 40 uM of compound for 42h; assay type: functional, Homo sapiens; outline: as §2
PrEC [21] = assay: Selectivity in normal human prostate epithelial cells (PrEC); assay type: functional, cell-based; outline: as §1
PrEC [22] = assay: Inhibitory concentration of compound against growth of PrEC cells in vitro; assay type: functional, cell-based; details: Homo sapiens; outline: as §1
WI-38 5000 = assay: Selectivity in normal human fibroblast cell line, WI-38 cells; assay type: functional, cell-based; outline: as §1
WI-38 = assay: Inhibitory concentration of compound against growth of WI-38 cells in vitro; assay type: functional, cell-based; details: Homo sapiens; outline: as §1

Kd [1]: 0.038 µM | Kd [2]: 0.02 µM
SMILES: C[C@H](N)C(=O)N[C@@H](CCCNC(=N)N)C(=O)N1CCC[C@H]1C(=O)N[C@@H](Cc1ccccc1)C(=O)N[C@@H](C)C(=O)N[C@@H](CCC(N)=O)C(=O)N[C@@H](CCCCN)C(=O)O (H-ARPFAQK-OH)

SMILES: COc1cc([C@@H]2c3cc4c(cc3[C@@H](O[C@@H]3O[C@@H]5CO[C@@H](C)O[C@H]5[C@H](O)[C@H]3O)[C@H]3COC(=O)[C@H]23)OCO4)cc(OC)c1O [ETOPOSIDE]
Death (Jurkat [3]): 94.3% | Death (Jurkat [4]): 85% | Death (Jurkat [5]): 59%

IC50 [6]: 0.57 µM
SMILES: C[C@H](N)C(=O)N[C@@H](CCCNC(=N)N)C(=O)N1CCC[C@H]1C(=O)N[C@@H](Cc1ccccc1)C(=O)N[C@@H](C)C(=O)N[C@@H](CCC(N)=O)C(=O)N[C@@H](CCCCNC(=O)c1c(C(=O)ON2C(=O)CCC2=O)cccc1-c1c2ccc(=O)cc-2oc2cc(O)ccc12)C(=O)O (H-ARPFAQK(X1)-OH)

IC50 [6]: 4.1 µM | IC50 (Jurkat [7]): 20 µM | IC50 (LNCaP [9]): 5.7 µM | IC50 (LNCaP [10]): 5.7 µM | IC50 (PC-3 [11]): 3.7 µM | IC50 (PC-3 [18]): 3.7 µM
SMILES: CCCCCCCCCCCC1=C(O)C(=O)C=C(O)C1=O [EMBELIN]
Induction (Jurkat [8]): 94.3% and 59% | Induction (PC-3 [12]): 33% | Apoptosis (PC-3 [13]): 30% | Apoptosis (PC-3 [14]): 75% | Induction (PC-3 [15]): 62.1% | Induction (PC-3 [16]): 30% | Induction (PC-3 [17]): 75% | Staining (PC-3 [19]): 33% | Staining (PC-3 [20]): 62.1% | IC50 (PrEC [21]): 20.1 µM | IC50 (PrEC [22]): 20.1 µM | IC50 (WI-38 5000): 19.3 µM | IC50 (WI-38): 19.3 µM
